High-throughput results (PubChem BioAssay)
RanGTP-Imp inh: inhibitors of RanGTP-importin-beta interaction, primary screen, biochemical, FRET, CFP-Ran, YFP-importin-beta, homogeneous; cell-free CFP-Ran/YFP-importin-beta FRET ratio; inhibition, % (test concentration not listed); 300,000 tested, 1.1% active; AID 2216;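 active = more than half of the replicate wells show a fall in the fluorescence ratio signal beyond about 16%, limit read from the data, passing the limit was not always enough; inconclusive = exactly half of the replicate wells pass the set limit; inactive = fewer than half of replicates pass the limit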;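 also: 0% = DMSO wells and 100% = Ran loaded with GDP instead of GTP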
Runt-SMMHC FRET: blocks binding of human RUNX1 Runt domain to CBFb-SMMHC | Cerulean-Runt/Venus-CBFb-SMMHC FRET ratio 530/480, 1 h | inhibition, % at 20 µM | 220,000 tested, 0.74% active | AID 1434;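 active = mean inhibition across duplicate retests at 20 µM reaching about 50%, limit read from the data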;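 also: 0% = DMSO wells and 100% = wells with excess untagged CBFb-SMMHC; inhibitors lower the FRET ratio by blocking Runt binding to CBFb-SMMHC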
Target sequence (Q01196 whole entry, looked up, the tested form may be a part): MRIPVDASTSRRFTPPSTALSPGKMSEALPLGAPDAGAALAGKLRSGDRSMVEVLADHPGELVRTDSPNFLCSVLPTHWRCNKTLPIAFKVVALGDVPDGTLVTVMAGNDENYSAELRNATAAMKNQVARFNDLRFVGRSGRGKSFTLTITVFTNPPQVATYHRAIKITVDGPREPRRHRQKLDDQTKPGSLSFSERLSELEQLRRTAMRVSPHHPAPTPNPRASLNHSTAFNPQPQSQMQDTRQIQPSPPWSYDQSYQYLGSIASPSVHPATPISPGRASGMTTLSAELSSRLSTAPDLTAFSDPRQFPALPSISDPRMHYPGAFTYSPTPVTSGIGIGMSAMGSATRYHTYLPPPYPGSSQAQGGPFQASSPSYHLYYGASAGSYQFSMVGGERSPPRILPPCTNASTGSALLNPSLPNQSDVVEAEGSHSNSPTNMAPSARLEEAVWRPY
Target sequence (Q13951 whole entry, looked up, the tested form may be a part): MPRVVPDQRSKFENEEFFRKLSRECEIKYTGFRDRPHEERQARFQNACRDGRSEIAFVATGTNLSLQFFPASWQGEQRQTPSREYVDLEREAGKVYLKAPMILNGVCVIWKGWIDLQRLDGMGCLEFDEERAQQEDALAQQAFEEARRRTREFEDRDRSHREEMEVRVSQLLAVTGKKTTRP
CaV13 FRET inh: Primary screen for inhibitors of IQ motif and Ca2+-dependent inactivation inhibitor domain binding in CACNA1D, Förster resonance energy transfer in living cells, … | HEK cells, CFP/YFP FRET ICDI-IQ, plate reader, 10 min; percent FRET-ratio fall versus neutral wells | inhibition, % at 12.3 µM | 340,000 tested, 0.098% active;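 active = mean replicate inhibition of at least 30% and at least 1% of replicates passing that level; inconclusive = only one of the two criteria is met; inactive = neither criterion is met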;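 also: 0% = median of the neutral control wells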
Runt-CBFb FRET: inhibitors of human RUNX1 Runt domain binding to CBFb | Cerulean-Runt/Venus-CBFb FRET ratio 530/480, 1 h | inhibition, % at 20 µM | 220,000 tested, 0.46% active;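 active = inhibition over about 50% at 20 µM in the single-dose screen, limit read from the data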;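 also: 0% = DMSO wells and 100% = excess unlabeled CBFb competitor control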
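Schedule: protein complex preformed 1 h, compound exposure 1 h, room temperature, dark; test system: Cerulean-labeled Runt domain protein; amount: 100 nM per protein; buffer or medium: Tris 50 mM pH 7.5, KCl, K2SO4, 0.01% BSA; read-out: loss of energy transfer signal; detection: FRET fluorescence; controls: 5 µM unlabeled CBFb as full-inhibition high control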
Runt-CBFb TRFRET: inhibitors of human RUNX1 Runt domain binding to CBFb; shares compounds with Runt-CBFb FRET; TR-FRET RUNX1 Runt domain-CBFb binding; inhibition, % at 20 µM; 480 tested, 20% active; AID 1502; in the data active = inhibition above about 40%
* = called active by the depositor; ? = inconclusive; nt = no result given; + = active, no number. Only some compounds are listed: those with a hit (about 1.2% of all), similar ones and a draw of the others.

SMILES	RanGTP-Imp inh	Runt-SMMHC FRET	CaV13 FRET inh	Runt-CBFb FRET	Runt-CBFb TRFRET
Cc1ccc(NS(=O)(=O)c2ccc3[nH]c(=O)[nH]c3c2)c(C)c1	-3.5	0.1	-6.9	-0.4	nt
CCc1cccc(N(CC(=O)NC2CCCCC2)C(=O)c2csnn2)c1	5.7	nt	-4.0	nt	nt
O=C(N/N=C/c1ccc2c(c1)OCO2)c1ccc(COc2cccc3cccnc23)cc1	0.5	-2.1	-2.1	1.2	nt
C/C=C(\C)CN1CCCC(N(C)CCc2ccc(OC)c(OC)c2)C1 (centres undefined)	1.6	nt	-4.8	nt	nt
Cc1c(NC(=O)Nc2ccc(C(C)(C)C)cc2)c(=O)n(-c2ccccc2)n1C	?	nt	-3.1	nt	nt
O=C1C2C3C=CC(CO)(O3)C2C(=O)N1c1ccccc1-c1ccccc1 (centres undefined)	nt	67.8*	nt	61.4*	70.5*
O=C(CSc1ncnc2ccccc12)NCc1ccco1	-1.1	3.8	-4.9	-1.1	nt
Cc1ccc2nc3c(cc(C(=O)NCCCn4ccnc4)n3C)c(=O)n2c1	-2.8	77.1*	-5.3	53.6*	-23.3
Cc1nc2ccccc2c(=O)n1/N=C/c1ccc([N+](=O)[O-])o1	0.7	86.2	nt	56.9*	3.3
CCOCCCn1c(=N)c(C(=O)NCc2ccc3c(c2)OCO3)cc2c(=O)n3ccccc3nc21	28.8*	125.3*	-5.5	51.4*	25.2
Cc1c(Cc2ccccc2)c(=O)oc2cc(O)ccc12	3.8	127.6*	-4.7	66.3*	-4.7
Nc1ncnc(Sc2ncccn2)c1[N+](=O)[O-]	-0.1	10.1	1.4	62.3*	1.2
Cc1noc(C)c1-c1ccc(C(=O)NCc2cccs2)c2occc12	nt	nt	-5.5	nt	nt
CC(=O)N=c1c(C#N)cc2c(=O)n3ccccc3nc2n1CCCOC(C)C	102.0*	81.7*	+	76.5*	38.3
COC(=O)c1cc(=O)nc2sc(-c3ccc(F)cc3)nn12	0.2	5.1	nt	51.5*	21.5
CCCOc1cccc(C2C(C(=O)c3ccco3)=C(O)C(=O)N2CCN(CC)CC)c1 (centres undefined)	2.3	0.7	-8.4	-0.4	nt
O=C(O)c1ccc(N/N=C/c2ccc(-c3cccc(Cl)c3)o2)cc1	67.6*	80.3*	-0.5	58.5*	24.9
Cc1cc(=O)oc2c(CN3CCCCC3)c(O)c(Cl)cc12	8.8	134.5*	-4.4	62.1*	-6.2
O=C(O)c1ccc(-n2c(-c3cc(-c4ccco4)[nH]n3)n[nH]c2=S)cc1	?	52.6	-6.1	52.7*	81.1*
CCOC(=O)C1CCN(C(=O)Nc2ccc3c(c2)nc(C)n3C)CC1	0.0	0.7	-9.2	3.6	nt
O=c1cc(N2CCN(c3ccc(F)cc3)CC2)[nH]c(=O)n1Cc1ccc(F)cc1	5.4	1.8	-9.5	-0.3	nt
CN1CCc2c(sc(NC(=O)c3ccc(C(=O)c4ccccc4)cc3)c2C(N)=O)C1	1.9	nt	-10.7	nt	nt
CCOC(=O)c1sc(Nc2nc3c(F)cccc3s2)cc1C	10.1	148.1*	-5.1	97.9*	-3.9
N#Cc1ccc(Oc2ccc(/C=N/O)cn2)cc1	1.5	1.5	-0.2	2.7	nt
COc1ccc(Cn2c3nc4ccccc4nc3c3c(=O)n(Cc4ccco4)c(C)nc32)cc1	nt	47.5	nt	51.8*	-29.2
SMILES	RanGTP-Imp inh	Runt-SMMHC FRET	CaV13 FRET inh	Runt-CBFb FRET	Runt-CBFb TRFRET
CC(C)OCCCn1c(=N)c(C(N)=S)cc2c(=O)n3ccccc3nc21	13.3	65.3*	44.7*	65.3*	20.5
COc1cccc(CN(C(=O)c2ccccc2Cl)C2CCS(=O)(=O)C2)c1 (centres undefined)	0.3	nt	-6.9	nt	nt
O=C1/C(=C/c2ccncc2)SC(=S)N1Nc1ccccc1	8.9	27.9	-5.4	50.2*	49.8*
Cc1cc(C(=O)N/N=C2\CC(=O)CC(C)(C)C2)c2ccccc2n1	-2.4	-3.4	-18.6	-2.7	nt
COc1cccc(C(=O)CC(C(=O)O)c2ccc(Cl)cc2)c1 (centres undefined)	2.5	nt	-20.8	nt	nt
CCOC(=O)c1cc2c(=O)n3ccccc3nc2n(Cc2ccco2)c1=NC(=O)c1cccc(OC)c1	33.0*	86.3*	-2.9	98.8*	55.4*
CCc1cc(=O)oc2cc(C)c(CN3CCCCC3)c(O)c12	-6.1	-14.9	-3.9	-2.5	nt
CSCCC(C(=O)NC1CCCC1)n1c(C2CCCC2)nc2ccccc21 (centres undefined)	nt	nt	-4.7	nt	nt
COc1ccc(CCNC(=O)C2CCN(S(=O)(=O)c3cccc4nsnc34)CC2)cc1OC	4.8	-1.9	nt	81.0*	-6.1
CCOc1ccc2oc(C(=O)NCC3CCCO3)c(C)c2c1 (centres undefined)	0.5	nt	-2.7	nt	nt
CN1C(=O)C(Cl)(Cl)C(=O)c2ccccc21	3.4	55.3	nt	54.0*	5.2
C#Cc1ccc([C@@H]2C=C(C(=O)N3CCOCC3)O[C@H](OCC)[C@H]2CCCO)cc1	2.2	1.4	-11.7	1.3	nt
O=[N+]([O-])c1cccc(C(=S)N2CCN(c3ccccc3)CC2)c1	1.0	23.8	-5.2	52.6*	20.6
COC(=O)[C@]1(Cc2ccccc2)N[C@H](c2ccc(-c3ccc(F)cc3)cc2)[C@@H]2C(=O)N(C)C(=O)[C@@H]21	-6.0	nt	-11.8	nt	nt
CN1/C(=C\C=N\O)C(C)(C)c2ccccc21	3.9	-0.1	-14.1	0.5	nt
CC(C)Cc1csc(NC(=O)c2ccccc2Cl)c1C(=O)O	-4.1	-8.7	-5.9	105.1*	3.3
CCCn1c(=NC(=O)c2c(-c3c(F)cccc3Cl)noc2C)c(C(=O)OCC)cc2c(=O)n3ccccc3nc21	0.8	60.1*	nt	71.5*	-79.4
O=C(O)c1cc(N2N=C(C(F)(F)F)/C(=C/C=C/c3ccco3)C2=O)ccc1Cl	nt	39.3	-6.7	52.8*	92.1*
CCCc1cc(=O)oc2c(CN3CCCC3)c(O)ccc12	8.9	122.1*	nt	54.3*	-13.3
CCOc1ccccc1N(C)S(=O)(=O)c1ccc2c(c1)CCN2C(=O)CCC(=O)O	2.6	nt	-4.1	nt	nt
CCOC(=O)c1c(/N=C/c2cc(C)ccc2O)sc2c1CCN(C)C2	56.3*	60.1*	-3.4	50.0*	0.3
CCCOC(=O)C1=C(C)NC2=C(C(=O)CC(C)(C)C2)C1c1cccnc1 (centres undefined)	?	127.2*	-3.1	63.4*	-15.4
Cn1c(CC(O)c2nc3ccccc3n2C)nc2ccccc21 (centres undefined)	nt	nt	-17.5	nt	nt
COc1ccc2nc(NC(=O)c3sc4nc(C)cc(C)c4c3N)sc2c1	6.5	31.2	26.9	64.8*	12.8
CS(=O)(=O)c1sc2nc(-c3cccs3)cc(-c3ccccc3)c2c1N	-2.5	85.3*	-5.8	54.4*	17.3
COc1cc(C2C(C#N)=C(N)Oc3cc4c(cc32)OCO4)cc(OC)c1OC (centres undefined)	4.6	5.2	-6.8	7.8	nt
CCCOC(=O)c1ccc(Oc2coc3c(CN(CC)CC)c(O)ccc3c2=O)cc1	-2.7	5.9	-4.8	-1.7	nt
